Measurements: ChEMBL document CHEMBL5236609, “Optimization of 1,2,4-Triazole-3-thiones toward Broad-Spectrum Metallo-β-lactamase Inhibitors Showing Potent Synergistic Activity on VIM- and NDM-1-Producing Clinical Isolates” (J Med Chem, 2022)
Converted amounts (≈) assume the structure as drawn. The source made the active and inactive calls. No cut-off for these calls is given here.

tested on: Klebsiella pneumoniae; assay: Antimicrobial activity against blaVIM-4-producing multidrug-resistant Klebsiella pneumoniae VA-416/02 clinical isolate assessed as meropenem MIC at 32 ug/ml by broth microdilution method (reference value: […] ug/ml); type: functional; details: dose 32 µg/ml
Summary of the method: (§1)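 Inoculum was 5×10^4 CFU/well. Each inhibitor was present at a fixed 32 μg/mL, and MICs were also taken without inhibitor.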

Compound	MIC [µg/mL]
O=C(O)[C@H](CCCCn1c(-c2ccccc2)n[nH]c1=S)N(Cc1c[nH]cn1)Cc1c[nH]cn1	0.03
O=C(O)[C@@H](CCCn1c(-c2ccccc2)n[nH]c1=S)N(Cc1c[nH]cn1)Cc1c[nH]cn1	0.03
O=C(O)[C@H](CCCn1c(Cc2ccc3ccccc3c2)n[nH]c1=S)N(Cc1c[nH]cn1)Cc1c[nH]cn1	0.06
O=C(O)[C@H](Cn1c(-c2ccccc2)n[nH]c1=S)N(Cc1c[nH]cn1)Cc1c[nH]cn1	0.03

tested on: Pseudomonas aeruginosa; assay: Antimicrobial activity against blaVIM-2-producing multidrug-resistant Pseudomonas aeruginosa VA-182/00 clinical isolate; type: functional; details: not given

Compound	MIC [µg/mL]
C[C@@H](O)[C@H]1C(=O)N2C(C(=O)O)=C(S[C@@H]3CN[C@H](C(=O)N(C)C)C3)[C@H](C)[C@H]12 [MEROPENEM]	128 (≈ 334 µM)

biological target: not listed separately; assay: Inhibition of bacterial Metallo-beta-lactamase VIM-2 (unknown origin); design: species or system Bacteria; details: not given
Summary of the method: (§2)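 Reporter-substrate assay with purified MBL (1–70 nM final) in 50 mM HEPES pH 7.5 at 30 °C. […] Inhibitor 0.5–1000 μM final. Ki derived from the v0/vi vs [I] slope assuming competitive inhibition, or from a Dixon plot. Ki given when inhibition >70%, otherwise % inhibition at 100 μM. Triplicate.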

Compound	Ki [µM]
O=C(Nc1ccccc1)NC(CCCn1c(-c2ccccc2)n[nH]c1=S)C(=O)O (stereo not given)	6.93

tested on: not listed separately; assay: Inhibition of bacterial VIM-2 (unknown origin) expressed in Escherichia coli EXPRESS BL21(DE3) assessed as inhibition constant by measuring rate of substrate hydrolysis by UV-visible spectrophotometry; design: species or system Bacteria; details: not given; summary of the method: as §2

Compound	Ki [nM]
O=C(O)[C@H](CCCCn1c(-c2ccccc2)n[nH]c1=S)N(Cc1c[nH]cn1)Cc1c[nH]cn1	970
O=C(O)[C@@H](CCCn1c(-c2ccccc2)n[nH]c1=S)N(Cc1c[nH]cn1)Cc1c[nH]cn1	190
O=C(O)[C@H](CCCn1c(Cc2ccc3ccccc3c2)n[nH]c1=S)N(Cc1c[nH]cn1)Cc1c[nH]cn1	270
O=C(O)[C@H](Cn1c(-c2ccccc2)n[nH]c1=S)N(Cc1c[nH]cn1)Cc1c[nH]cn1	1500

tested on: not listed separately; assay: Inhibition of bacterial NDM-1 (unknown origin) expressed in Escherichia coli EXPRESS BL21(DE3) assessed as inhibition constant by measuring rate of substrate hydrolysis by UV-visible spectrophotometry; design: species or system Bacteria; details: not given; summary of the method: as §2

Compound	Ki [nM]
O=C(O)[C@H](CCCCn1c(-c2ccccc2)n[nH]c1=S)N(Cc1c[nH]cn1)Cc1c[nH]cn1	360
O=C(O)[C@@H](CCCn1c(-c2ccccc2)n[nH]c1=S)N(Cc1c[nH]cn1)Cc1c[nH]cn1	14
O=C(O)[C@H](CCCn1c(Cc2ccc3ccccc3c2)n[nH]c1=S)N(Cc1c[nH]cn1)Cc1c[nH]cn1	30
O=C(O)[C@H](Cn1c(-c2ccccc2)n[nH]c1=S)N(Cc1c[nH]cn1)Cc1c[nH]cn1	40

tested on: not listed separately; assay: Inhibition of bacterial VIM-1 (unknown origin) expressed in Escherichia coli EXPRESS BL21(DE3) assessed as inhibition constant by measuring rate of substrate hydrolysis by UV-visible spectrophotometry; design: species or system Bacteria; details: not given; summary of the method: as §2

Compound	Ki [nM]
O=C(O)[C@H](CCCCn1c(-c2ccccc2)n[nH]c1=S)N(Cc1c[nH]cn1)Cc1c[nH]cn1	40
O=C(O)[C@@H](CCCn1c(-c2ccccc2)n[nH]c1=S)N(Cc1c[nH]cn1)Cc1c[nH]cn1	170
O=C(O)[C@H](CCCn1c(Cc2ccc3ccccc3c2)n[nH]c1=S)N(Cc1c[nH]cn1)Cc1c[nH]cn1	80
O=C(O)[C@H](Cn1c(-c2ccccc2)n[nH]c1=S)N(Cc1c[nH]cn1)Cc1c[nH]cn1	880

tested on: not listed separately; assay: Metabolic stability in CD-1 mouse microsomes assessed as half life at 37 degC by LC-MS/MS analysis; type: ADME, Microsome; details: not given
Summary of the method: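 Mouse liver microsomes, mixed gender, at 37 °C for 40 min; propranolol control. Reports t1/2, intrinsic clearance and % intact compound remaining at 40 min.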

Compound	half-life [min]
CCOC(=O)[C@H](CCc1ccccc1)N[C@@H](C)C(=O)N1CCC[C@H]1C(=O)O	63

tested on: Bacteria; assay: Inhibition of bacterial VIM-2 (unknown origin) assessed as Zn(II) content in protein at >5 uM by overnight equilibrium dialysis; details: not given
Summary of the method: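 VIM-2 or NDM-1 (3 μM final) in 50 mM HEPES pH 7.5 mixed with compound at 0–48 μM. Incubated 1 h on ice, then dialysed overnight at 4 °C against 50 mM HEPES pH 7.5. Zn(II) content measured by atomic absorption at 213.86 nm against a zinc standard curve. Each point averages three samples.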

Compound	inhibition
O=C(O)[C@@H](CCCn1c(-c2ccccc2)n[nH]c1=S)N(Cc1c[nH]cn1)Cc1c[nH]cn1	Active

tested on: not listed separately; assay: Inhibition of bacterial Metallo-beta-lactamase NDM-1 (unknown origin); design: species or system Bacteria; details: not given; summary of the method: as §2

Compound	Ki
O=C(Nc1ccccc1)NC(CCCn1c(-c2ccccc2)n[nH]c1=S)C(=O)O (stereo not given)	Not Active

tested on: Escherichia coli; assay: Antimicrobial activity against blaNDM-1-producing multidrug-resistant Escherichia coli SI-004 clinical isolate; type: functional; details: not given
Summary of the method: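 Broth microdilution per CLSI in cation-supplemented Mueller–Hinton broth with an inoculum of 5×10^4 CFU/well.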

Compound	MIC [µg/mL]
C[C@@H](O)[C@H]1C(=O)N2C(C(=O)O)=C(S[C@@H]3CN[C@H](C(=O)N(C)C)C3)[C@H](C)[C@H]12 [MEROPENEM]	64 (≈ 167 µM)

tested on: Escherichia coli; assay: Antimicrobial activity against blaNDM-1-producing multidrug-resistant Escherichia coli SI-004 clinical isolate assessed as meropenem MIC at 32 ug/ml by broth microdilution method (reference value: 64 ug/ml); details: not given

Compound	MIC [µg/mL]
O=C(O)[C@H](CCCCn1c(-c2ccccc2)n[nH]c1=S)N(Cc1c[nH]cn1)Cc1c[nH]cn1	0.06
O=C(O)[C@@H](CCCn1c(-c2ccccc2)n[nH]c1=S)N(Cc1c[nH]cn1)Cc1c[nH]cn1	0.06
O=C(O)[C@H](CCCn1c(Cc2ccc3ccccc3c2)n[nH]c1=S)N(Cc1c[nH]cn1)Cc1c[nH]cn1	0.06
O=C(O)[C@H](Cn1c(-c2ccccc2)n[nH]c1=S)N(Cc1c[nH]cn1)Cc1c[nH]cn1	0.06

biological target: not listed separately; assay: Inhibition of bacterial Metallo-beta-lactamase VIM-4 (unknown origin); design: species or system Bacteria; details: not given; summary of the method: as §2

Compound	Ki [µM]
O=C(Nc1ccccc1)NC(CCCn1c(-c2ccccc2)n[nH]c1=S)C(=O)O (stereo not given)	4.14

tested on: Klebsiella pneumoniae; assay: Antimicrobial activity against blaVIM-1-producing multidrug-resistant Klebsiella pneumoniae K47-25 clinical isolate assessed as meropenem MIC at 32 ug/ml by broth microdilution method (reference value: […] ug/ml); type: functional; details: dose 32 µg/ml; summary of the method: as §1

Compound	MIC [µg/mL]
O=C(O)[C@H](CCCCn1c(-c2ccccc2)n[nH]c1=S)N(Cc1c[nH]cn1)Cc1c[nH]cn1	0.03
O=C(O)[C@@H](CCCn1c(-c2ccccc2)n[nH]c1=S)N(Cc1c[nH]cn1)Cc1c[nH]cn1	0.03
O=C(O)[C@H](CCCn1c(Cc2ccc3ccccc3c2)n[nH]c1=S)N(Cc1c[nH]cn1)Cc1c[nH]cn1	0.03
O=C(O)[C@H](Cn1c(-c2ccccc2)n[nH]c1=S)N(Cc1c[nH]cn1)Cc1c[nH]cn1	0.03

tested on: not listed separately; assay: Inhibition of bacterial VIM-4 (unknown origin) expressed in Escherichia coli EXPRESS BL21(DE3) assessed as inhibition constant by measuring rate of substrate hydrolysis by UV-visible spectrophotometry; design: species or system Bacteria; details: not given; summary of the method: as §2

Compound	Ki [nM]
O=C(O)[C@H](CCCCn1c(-c2ccccc2)n[nH]c1=S)N(Cc1c[nH]cn1)Cc1c[nH]cn1	470
O=C(O)[C@@H](CCCn1c(-c2ccccc2)n[nH]c1=S)N(Cc1c[nH]cn1)Cc1c[nH]cn1	110
O=C(O)[C@H](CCCn1c(Cc2ccc3ccccc3c2)n[nH]c1=S)N(Cc1c[nH]cn1)Cc1c[nH]cn1	190
O=C(O)[C@H](Cn1c(-c2ccccc2)n[nH]c1=S)N(Cc1c[nH]cn1)Cc1c[nH]cn1	560

tested on: Pseudomonas aeruginosa; assay: Antimicrobial activity against blaVIM-2-producing multidrug-resistant Pseudomonas aeruginosa VA-182/00 clinical isolate assessed as meropenem MIC at 32 ug/ml by broth microdilution method (reference value: 128 ug/ml); type: functional; details: dose 32 µg/ml; summary of the method: as §1

Compound	MIC [µg/mL]
O=C(O)[C@H](CCCCn1c(-c2ccccc2)n[nH]c1=S)N(Cc1c[nH]cn1)Cc1c[nH]cn1	16
O=C(O)[C@@H](CCCn1c(-c2ccccc2)n[nH]c1=S)N(Cc1c[nH]cn1)Cc1c[nH]cn1	8
O=C(O)[C@H](CCCn1c(Cc2ccc3ccccc3c2)n[nH]c1=S)N(Cc1c[nH]cn1)Cc1c[nH]cn1	8
O=C(O)[C@H](Cn1c(-c2ccccc2)n[nH]c1=S)N(Cc1c[nH]cn1)Cc1c[nH]cn1	16

biological target: Insulin-degrading enzyme (Homo sapiens) (UniProt P14735); assay: Inhibition of recombinant human IDE using ATTO 655-Cys-Lys-Leu-Val-Phe-Phe-Ala-Glu-Asp-Trp as substrate at 0.4 uM measured after 45 mins by fluorescence assay relative to control; details: not given
Sequence (P14735 whole entry): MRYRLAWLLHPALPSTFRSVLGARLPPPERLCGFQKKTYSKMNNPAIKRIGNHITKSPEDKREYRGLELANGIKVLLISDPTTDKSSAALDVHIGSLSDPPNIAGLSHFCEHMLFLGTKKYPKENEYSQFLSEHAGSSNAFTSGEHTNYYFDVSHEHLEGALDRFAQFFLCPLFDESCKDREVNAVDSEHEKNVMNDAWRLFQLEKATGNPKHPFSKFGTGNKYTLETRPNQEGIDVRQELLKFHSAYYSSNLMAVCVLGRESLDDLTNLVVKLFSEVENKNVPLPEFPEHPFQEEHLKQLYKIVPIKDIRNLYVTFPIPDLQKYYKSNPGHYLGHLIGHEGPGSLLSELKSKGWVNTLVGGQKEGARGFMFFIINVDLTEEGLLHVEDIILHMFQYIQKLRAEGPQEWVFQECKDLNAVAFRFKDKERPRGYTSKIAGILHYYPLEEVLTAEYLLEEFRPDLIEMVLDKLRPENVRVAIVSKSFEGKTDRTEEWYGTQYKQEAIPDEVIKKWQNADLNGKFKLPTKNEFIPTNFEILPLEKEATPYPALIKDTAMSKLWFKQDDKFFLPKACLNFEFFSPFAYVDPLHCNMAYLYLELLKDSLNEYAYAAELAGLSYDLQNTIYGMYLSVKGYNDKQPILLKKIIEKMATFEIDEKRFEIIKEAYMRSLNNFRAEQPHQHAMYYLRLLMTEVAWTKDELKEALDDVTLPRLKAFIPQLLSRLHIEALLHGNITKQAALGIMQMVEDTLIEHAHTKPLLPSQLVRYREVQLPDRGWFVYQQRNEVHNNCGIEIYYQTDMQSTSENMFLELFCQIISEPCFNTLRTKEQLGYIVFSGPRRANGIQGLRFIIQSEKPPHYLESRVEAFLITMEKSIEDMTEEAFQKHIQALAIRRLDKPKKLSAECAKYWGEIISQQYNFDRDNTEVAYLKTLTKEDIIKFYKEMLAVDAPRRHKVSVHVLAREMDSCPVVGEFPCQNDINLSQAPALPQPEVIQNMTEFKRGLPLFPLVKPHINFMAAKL

Compound	inhibition [%]
O=C(C[C@H](Cc1ccc2ccccc2c1)n1cc(CNC(=O)c2ccc(F)cc2)nn1)NO	65

tested on: not listed separately; assay: Inhibition of bacterial Metallo-beta-lactamase IMP-1 (unknown origin); design: species or system Bacteria; details: not given; summary of the method: as §2

Compound	Ki
O=C(Nc1ccccc1)NC(CCCn1c(-c2ccccc2)n[nH]c1=S)C(=O)O (stereo not given)	Not Active

tested on: not listed separately; assay: Inhibition of bacterial IMP-1 (unknown origin) expressed in Escherichia coli EXPRESS BL21(DE3) assessed as inhibition constant by measuring rate of substrate hydrolysis by UV-visible spectrophotometry; design: species or system Bacteria; details: not given; summary of the method: as §2

Compound	Ki [µM]
O=C(O)[C@H](CCCCn1c(-c2ccccc2)n[nH]c1=S)N(Cc1c[nH]cn1)Cc1c[nH]cn1	5
O=C(O)[C@@H](CCCn1c(-c2ccccc2)n[nH]c1=S)N(Cc1c[nH]cn1)Cc1c[nH]cn1	7.4
O=C(O)[C@H](CCCn1c(Cc2ccc3ccccc3c2)n[nH]c1=S)N(Cc1c[nH]cn1)Cc1c[nH]cn1	11.2
O=C(O)[C@H](Cn1c(-c2ccccc2)n[nH]c1=S)N(Cc1c[nH]cn1)Cc1c[nH]cn1	4.2
